The record followed here is ChEMBL document CHEMBL2331480, “Novel naphthoquinone derivatives: synthesis and activity against human African trypanosomiasis” (Bioorg Med Chem Lett, 2013).

Where only a bound is given, the exact number is not on record here.

One test relates to L6. Description: Cytotoxicity against rat L6 cells after 72 hrs by SRB assay. The format is cell-based. Particulars: L6, 72 h. Put shortly: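 L-6 rat skeletal myoblasts seeded at 2 × 10^3 cells/100 µL in DMEM with 10% heat-inactivated FBS onto threefold serially diluted compounds, with solvent blanks; 72 h at 37 °C, 5% CO2. Cells fixed with TCA (10% final, 4 °C, 1 h), stained 45 min with 0.4% SRB in 1% acetic acid, dye solubilized in 10 mM Tris base pH 10.5.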
For orientation: Sulforhodamine B stains cellular protein and so reports cell mass.

The subject of test [1] is Trypanosoma brucei rhodesiense. The test is described as follows: Antitrypanosomal activity against Trypanosoma brucei rhodesiense after 48 hrs by CellTiter-Glo assay. The format is functional, organism-based. An outline of the steps: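 T. b. rhodesiense bloodstream forms isolated from infected blood (citrate-glucose anticoagulant, diluted in HMI-9, low-speed spin), grown at 37 °C, 5% CO2 in HMI-9 with 10% heat-inactivated FBS and 10% Serum Plus. Compounds in DMSO pin-transferred onto diluted culture; 48 h at 37 °C; CellTiter-Glo read […] as percent of control; IC50 calculated.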
(In general: ATP-based viability assays read luminescence as a measure of living cells.)

As a reminder, the IC50 is the concentration that gives 50% inhibition. Take `Cc1ccccc1NC1=C(Cl)C(=O)c2c(cccc2[N+](=O)[O-])C1=O`: the IC50 in the test on L6 is 210 µM; in test [1], 3 µM.

For the molecule `Cc1ccc(NC2=C(Nc3ccc(C)cc3)C(=O)c3c(cccc3[N+](=O)[O-])C2=O)cc1`, the concentration for half-maximal inhibition (IC50) came to 172 µM in the test with L6 and 12 µM in test [1].

As to `O=C1C(Cl)=C(Nc2ccccc2C(F)(F)F)C(=O)c2ccccc21`, the 50% inhibitory concentration (IC50) worked out at 307 µM with L6 and 0.15 µM in test [1].

As to `Cc1ccccc1NC1=C(Nc2ccccc2C)C(=O)c2c(cccc2[N+](=O)[O-])C1=O`, the IC50 in the test with L6 turned out to be 186 µM; in test [1], 7 µM.

For the molecule `O=C1C(Nc2ccc(C(F)(F)F)cc2)=C(Nc2ccc(C(F)(F)F)cc2)C(=O)c2c1cccc2[N+](=O)[O-]`, the IC50 with L6 stood at 97 µM; in test [1] it was 4 µM.

Regarding `O=C1C(Cl)=C(Nc2ccc(C(F)(F)F)cc2)C(=O)c2c1cccc2[N+](=O)[O-]`, the IC50 in the test on L6 stood at 121 µM; in test [1], 2 µM.

As for `O=C1C(Nc2ccccc2C(F)(F)F)=C(Nc2ccccc2C(F)(F)F)C(=O)c2c1cccc2[N+](=O)[O-]`, the IC50 worked out at 88 µM in the test with L6 and 0.09 µM in test [1].

Consider `Cc1ccc(NC2=C(Cl)C(=O)c3cccc([N+](=O)[O-])c3C2=O)cc1`, for which the figures for the IC50 (in the test on L6; in test [1]) were 186 µM and 8 µM, respectively.

For the molecule `O=C1C(Cl)=C(Nc2ccccc2C(F)(F)F)C(=O)c2c1cccc2[N+](=O)[O-]`, the figures for the IC50 (in the test on L6; in test [1]) were 75 µM and 0.07 µM, respectively.

`O=C1C(Nc2ccccc2)=C(Nc2ccccc2)C(=O)c2ccccc21`: the IC50 in the test on L6 came to 378 µM; in test [1], 0.67 µM.

As for `Cc1cccc(NC2=C(Cl)C(=O)c3ccccc3C2=O)c1`, the IC50 in the test on L6 is greater than 450 µM; in test [1], 18 µM.

Regarding `O=C1C(Nc2ccccc2C(F)(F)F)=C(Nc2ccccc2C(F)(F)F)C(=O)c2ccccc21`, the IC50 with L6 came out at 292 µM; in test [1] it was 0.45 µM.

Take `Cc1ccccc1NC1=C(Cl)C(=O)c2cccc([N+](=O)[O-])c2C1=O`: the results for the half-inhibitory concentration (IC50) (in the test on L6; in test [1]) were 195 µM and 4 µM, respectively.

Take `Cc1ccc(NC2=C(Nc3ccc(C)cc3)C(=O)c3ccccc3C2=O)cc1`: the values for the IC50 (in the test with L6; in test [1]) were greater than 450 µM and 24 µM, respectively.

Consider `Cc1ccccc1NC1=C(Nc2ccccc2C)C(=O)c2ccccc2C1=O`, for which the concentration for half-maximal inhibition (IC50) is greater than 450 µM in the test with L6 and 20 µM in test [1].

`O=C1C(Nc2ccccc2C(F)(F)F)=C(Cl)C(=O)c2c1cccc2[N+](=O)[O-]`: the IC50 with L6 was 95 µM; in test [1], 0.05 µM.

For the molecule `Cc1cccc(NC2=C(Cl)C(=O)c3cccc([N+](=O)[O-])c3C2=O)c1`, the IC50 in the test with L6 stood at 214 µM; in test [1], 10 µM.

Consider `Cc1cccc(NC2=C(Nc3cccc(C)c3)C(=O)c3c(cccc3[N+](=O)[O-])C2=O)c1`, for which the results for the IC50 (in the test with L6; in test [1]) were 195 µM and 15 µM, respectively.

As to `Cc1ccc(NC2=C(Cl)C(=O)c3ccccc3C2=O)cc1`, the results for the IC50 (in the test on L6; in test [1]) were greater than 450 µM and 20 µM, respectively.

`O=C1C(Nc2ccc(C(F)(F)F)cc2)=C(Cl)C(=O)c2c1cccc2[N+](=O)[O-]`: the IC50 was 115 µM in the test with L6 and 0.8 µM in test [1].

As to `O=C1C(Cl)=C(Nc2ccccc2)C(=O)c2ccccc21`, the IC50 in the test on L6 is 417 µM; in test [1], 0.17 µM.

For the molecule `Cc1ccc(NC2=C(Cl)C(=O)c3c(cccc3[N+](=O)[O-])C2=O)cc1`, the results for the 50% inhibitory concentration (IC50) (with L6; in test [1]) were 169 µM and 6 µM, respectively.

For `Cc1ccccc1NC1=C(Cl)C(=O)c2ccccc2C1=O`, the IC50 in the test on L6 is greater than 450 µM; in test [1] it was 18 µM.

Take `O=C1C(Nc2ccc(C(F)(F)F)cc2)=C(Nc2ccc(C(F)(F)F)cc2)C(=O)c2ccccc21`: the IC50 in the test on L6 turned out to be 276 µM; in test [1], 2 µM.

Turning to `Cc1cccc(NC2=C(Cl)C(=O)c3c(cccc3[N+](=O)[O-])C2=O)c1`, the half-maximal inhibitory concentration (IC50) with L6 is 223 µM; in test [1], 11 µM.

Take `O=C1C(Cl)=C(Nc2ccc(C(F)(F)F)cc2)C(=O)c2ccccc21`: the IC50 with L6 was 292 µM; in test [1], 0.8 µM.

Consider `Cc1cccc(NC2=C(Nc3cccc(C)c3)C(=O)c3ccccc3C2=O)c1`, for which the values for the IC50 (in the test on L6; in test [1]) were greater than 450 µM and 21 µM, respectively.
